For orientation: EC50 means the concentration giving half of the maximal effect.

The structures appear in SMILES notation. The source made the active and inactive calls. No cut-off for these calls is given here.

Consider 19 compounds from ChEMBL document CHEMBL3396953, “Design, synthesis and biological evaluation of a class of bioisosteric oximes of the novel dual peroxisome proliferator-activated receptor α/γ ligand LT175” (Eur J Med Chem, 2015).

Format in all cases: cell-based
Experiment [1] addresses T1, Peroxisome proliferator-activated receptor alpha (Homo sapiens, UniProt Q07869).
T1 sequence (Q07869 whole entry): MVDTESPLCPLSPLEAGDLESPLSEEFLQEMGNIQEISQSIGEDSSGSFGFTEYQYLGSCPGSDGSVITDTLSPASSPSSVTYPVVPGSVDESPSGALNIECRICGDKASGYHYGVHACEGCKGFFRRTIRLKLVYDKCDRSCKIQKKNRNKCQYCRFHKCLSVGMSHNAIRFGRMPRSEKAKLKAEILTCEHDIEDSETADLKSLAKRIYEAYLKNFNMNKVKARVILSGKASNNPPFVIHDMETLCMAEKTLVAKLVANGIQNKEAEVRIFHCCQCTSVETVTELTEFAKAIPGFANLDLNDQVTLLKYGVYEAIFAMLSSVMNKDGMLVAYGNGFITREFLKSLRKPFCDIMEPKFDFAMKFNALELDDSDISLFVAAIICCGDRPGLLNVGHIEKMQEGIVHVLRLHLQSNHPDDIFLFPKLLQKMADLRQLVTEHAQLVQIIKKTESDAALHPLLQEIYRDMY
Kind of experiment: Agonist activity at GAL4-DNA binding domain fused human PPARalpha ligand binding domain expressed in human HepG2 cells assessed as receptor transactivation incubated for 20 hrs by luciferase reporter gene assay. A digest of the protocol: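 GAL4-PPARα-LBD chimera transiently expressed in HepG2 cells; 10⁵ cells/well seeded in triplicate, calcium-phosphate transfection after 24 h with GAL4-PPARα-LBD plasmid (30 ng), pGAL5TKpGL3 reporter (100 ng) and pCMVβgal (250 ng). Transfections repeated at least twice.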
For orientation: In a reporter assay the amount or activity of a reporter protein is the signal.

In experiment [2] the target is T2, Peroxisome proliferator-activated receptor alpha (Homo sapiens) (UniProt Q07869).
T2 sequence (whole entry): T1 sequence (Q07869 whole entry)
Kind of experiment: Agonist activity at GAL4-DNA binding domain fused human PPARalpha ligand binding domain expressed in human HepG2 cells assessed as receptor transactivation incubated for 20 hrs by luciferase reporter gene assay relative to Wy-14,643. In a few lines: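 GAL4-PPARα-LBD chimera transiently expressed in HepG2 cells; 10⁵ cells/well seeded in triplicate, calcium-phosphate transfection after 24 h with GAL4-PPARα-LBD plasmid (30 ng), pGAL5TKpGL3 reporter (100 ng) and pCMVβgal (250 ng). Efficacy expressed as percentage of maximum fold induction obtained with reference agonist Wy-14,643. Transfections repeated at least twice.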

Experiment [3] concerns the target T3, Peroxisome proliferator-activated receptor gamma (Homo sapiens, UniProt P37231).
T3 sequence (P37231 whole entry): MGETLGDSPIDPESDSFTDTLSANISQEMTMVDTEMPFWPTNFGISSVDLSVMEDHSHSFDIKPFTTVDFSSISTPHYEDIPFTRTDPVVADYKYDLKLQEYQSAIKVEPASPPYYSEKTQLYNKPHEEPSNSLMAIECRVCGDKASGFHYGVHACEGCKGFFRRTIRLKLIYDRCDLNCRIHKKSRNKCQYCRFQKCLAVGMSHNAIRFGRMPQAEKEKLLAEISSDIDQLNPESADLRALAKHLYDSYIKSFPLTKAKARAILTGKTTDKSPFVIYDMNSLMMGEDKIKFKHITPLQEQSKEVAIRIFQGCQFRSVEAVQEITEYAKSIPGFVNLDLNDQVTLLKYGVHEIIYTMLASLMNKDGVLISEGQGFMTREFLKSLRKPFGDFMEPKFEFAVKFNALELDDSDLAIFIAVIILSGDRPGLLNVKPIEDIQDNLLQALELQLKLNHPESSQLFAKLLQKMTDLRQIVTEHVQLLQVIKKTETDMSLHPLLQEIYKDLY
The experiment is described as follows: Agonist activity at GAL4-DNA binding domain fused human PPARgamma ligand binding domain expressed in human HepG2 cells assessed as receptor transactivation incubated for 20 hrs by luciferase reporter gene assay.

In experiment [4] the target is T4, PPAR alpha/gamma (Homo sapiens) (UniProt P37231+Q07869). Kind of experiment: Agonist activity at PPARalpha/PPARgamma in human […] cells assessed as increase in HMGCS2 gene expression at 25 uM incubated for 1 day by quantitative PCR method relative to untreated control. A digest of the protocol:
(§1)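 HepaRG cells grown two weeks in William's E medium with 10% FCS, insulin, glutamine and hydrocortisone, then two weeks more with 2% DMSO. Hepatocyte-like cells detached by mild trypsinization and seeded at 2.6 × 10⁴ cells/cm². After 24 h they were starved 16 h without DMSO/FCS, then exposed 24 h to ligand. Total RNA assayed by real-time qPCR; vehicle-treated control set to 1; duplicate samples; two-way ANOVA with Bonferroni.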

For experiment [5], the target named is T4, PPAR alpha/gamma (Homo sapiens). The experiment is described as follows: Agonist activity at PPARalpha/PPARgamma in human […] cells assessed as increase in CPT1A gene expression at 25 uM incubated for 1 day by quantitative PCR method relative to untreated control. In a few lines:
as §1

The target is the same in experiment [6]. The experiment is described as follows: Agonist activity at PPARalpha/PPARgamma in human […] cells assessed as increase in CD36 gene expression at 25 uM incubated for 1 day by quantitative PCR method relative to untreated control. In a few lines: as §1
Experiment [7] has the same target. The experiment is described as follows: Agonist activity at PPARalpha/PPARgamma in human […] cells assessed as increase in ANGPTL4 gene expression at 25 uM incubated for 1 day by quantitative PCR method relative to untreated control. In a few lines: as §1
For experiment [8] the target is unchanged. The experiment is described as follows: Agonist activity at PPARalpha/PPARgamma in human […] cells assessed as increase in FABP4 gene expression at 25 uM incubated for 1 day by quantitative PCR method relative to untreated control. In a few lines: as §1
Experiment [9] shares this target. The experiment is described as follows: Agonist activity at PPARalpha/PPARgamma in human […] cells assessed as increase in FABP1 gene expression at 25 uM incubated for 1 day by quantitative PCR method relative to untreated control. A digest of the protocol:
as §1

For the compound `O=C(O)C(Cc1ccccc1)Oc1ccc(/C(=N/O)c2ccccc2)cc1` (racemic), the EC50 turned out to be 1.2 µM in experiment [1] (read-out: EC50) and 12.4 µM in experiment [3] (read-out: EC50). Also, the Emax in [2] stood at 78%.

As for `Cc1cccc(Nc2cc(Cl)nc(SCC(=O)O)n2)c1C` [PIRINIXIC ACID], in experiment [3] (hepg2), the half-maximal effective concentration (EC50) result is listed as “Not Active”.

With `O=C(O)[C@H](Cc1ccccc1)Oc1ccc(-c2ccccc2)cc1`, the Emax in experiment [2] amounted to 100%.

With `CC(C)O/N=C/c1ccc(OC(Cc2ccccc2)C(=O)O)cc1` (racemic), the concentration giving a half-maximal response (EC50) in experiment [1] (read-out: EC50) turned out to be 4.2 µM; in experiment [3] (read-out: EC50) it was 5.6 µM. Further, the Emax in experiment [2] was 63%.

Take `O=C(O)C(Cc1ccccc1)Oc1ccc(/C=N/OCCc2ccccc2)cc1` (racemic): the EC50 in experiment [1] (read-out: EC50) is 2.2 µM; in [3] (read-out: EC50) it was 1.8 µM. In [2], the Emax turned out to be 48%.

Consider `C/C(=N\O)c1ccc(OC(Cc2ccccc2)C(=O)O)cc1` (racemic), for which the figures for the half-maximal effective concentration (EC50) in experiment [1] (read-out: EC50) and in experiment [3] (read-out: EC50) were 5.2 µM and 9.4 µM, respectively. In addition, the Emax in experiment [2] came out at 68%.

With `O=C(O)C(Cc1ccccc1)Oc1ccc(/C=N/OCCCc2ccccc2)cc1` (racemic), the EC50 in experiment [1] (read-out: EC50) is 1.4 µM; in experiment [3] (read-out: EC50), 1.25 µM. Moreover, in experiment [2], the Emax came to 24%.

Regarding `O=C(O)[C@H](Cc1ccccc1)Oc1ccc(/C=N/O)cc1`, the EC50 was 5.5 µM in [1] (read-out: EC50) and 28 µM in experiment [3] (read-out: EC50). In experiment [2], the Emax amounted to 98%.

Turning to `CCCO/N=C/c1ccc(O[C@@H](Cc2ccccc2)C(=O)O)cc1`, the EC50 in experiment [1] (read-out: EC50) and in experiment [3] (read-out: EC50) was 3.8 µM in each case. In addition, in experiment [2], the Emax was 91%. Besides, the outcome in experiment [4], in experiment [6], in experiment [7] and in experiment [9] was Active. The figures for the fold change (FC) in experiment [5] and in experiment [8] were 2 and 50, respectively.

Turning to `CN(CCOc1ccc(CC2SC(=O)NC2=O)cc1)c1ccccn1` (stereo unspecified) [ROSIGLITAZONE], in experiment [1] (hepg2), the concentration giving a half-maximal response (EC50) result is on record as “Not Active”. Moreover, the Emax entry in experiment [2] was “inactive”.

For the compound `CCCO/N=C(\c1ccccc1)c1ccc(OC(Cc2ccccc2)C(=O)O)cc1` (racemic), the 50% effective concentration (EC50) in experiment [1] (read-out: EC50) came to 2.1 µM; in [3] (read-out: EC50) it was 1 µM. Besides, in [2], the Emax worked out at 24%.

Regarding `CC(C)CO/N=C/c1ccc(OC(Cc2ccccc2)C(=O)O)cc1` (racemic), the EC50 amounted to 3.8 µM in experiment [1] (read-out: EC50) and 4.5 µM in experiment [3] (read-out: EC50). The Emax in experiment [2] turned out to be 52%.

On to `O=C(O)C(Cc1ccccc1)Oc1ccc(/C=N/OCc2ccccc2)cc1` (racemic), for which the EC50 in experiment [1] (read-out: EC50) is 6.8 µM; in experiment [3] (read-out: EC50), 2.1 µM. Also, the Emax in experiment [2] is 58%.

Consider `CCCO/N=C/c1ccc(OC(Cc2ccccc2)C(=O)O)cc1` (racemic), for which the values for the EC50 in experiment [1] (read-out: EC50) and in experiment [3] (read-out: EC50) were 7.3 µM and 7.9 µM, respectively. Besides, the Emax in experiment [2] was 96%.

Regarding `CCCCCCCO/N=C/c1ccc(OC(Cc2ccccc2)C(=O)O)cc1` (racemic), the EC50 result in experiment [1] (hepg2) was “Not Active”.

On to `CCCCO/N=C/c1ccc(OC(Cc2ccccc2)C(=O)O)cc1` (racemic), for which the EC50 is 3.9 µM in experiment [1] (read-out: EC50) and 3.65 µM in [3] (read-out: EC50). In addition, in [2], the Emax was determined as 68%.

As to `O=C(O)C(Cc1ccccc1)Oc1ccc(/C=N/O)cc1` (racemic), the EC50 was determined as 7.75 µM in experiment [1] (read-out: EC50) and 43 µM in [3] (read-out: EC50). The Emax in experiment [2] is 91%.

Regarding `CCCO/N=C(/c1ccccc1)c1ccc(OC(Cc2ccccc2)C(=O)O)cc1` (racemic), the figures for the concentration giving a half-maximal response (EC50) in experiment [1] (read-out: EC50) and in experiment [3] (read-out: EC50) were 0.22 µM and 0.68 µM, respectively. In addition, the Emax in experiment [2] is 59%.

In the case of `CO/N=C/c1ccc(OC(Cc2ccccc2)C(=O)O)cc1` (racemic), the EC50 is 7.8 µM in experiment [1] (read-out: EC50) and 12.8 µM in experiment [3] (read-out: EC50). In addition, in experiment [2], the Emax was 101%.
